Laboratory results: ChEMBL document CHEMBL4725393, “Prodrug Strategies to Improve the Solubility of the HCV NS5A Inhibitor Pibrentasvir (ABT-530)” (J Med Chem, 2020)
≈ marks a conversion by molar mass, not a printed value.

Key:
[1] = Equilibrium solubility of compound at pH 7.4 incubated for 24 to 48 hrs by HPLC analysis; type: physicochemical; details: buffer, time 24-48 hrs
How it was run: (§1)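 For equilibrium solubility, excess solid was added to 3–4 mL of medium, in triplicate. Suspension pH was read after equilibration. Solids were removed by centrifugation at 4000 rpm at 25 °C, and the supernatant was passed through a 0.45 µm filter, discarding the first 2 mL. The filtrate was quantified by HPLC against standard curves.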

[2] = Solubility in FeSSIF at pH 5; type: physicochemical; how it was run: as §1
[3] = Equilibrium solubility of compound at pH 1 incubated for 24 to 48 hrs by HPLC analysis; type: physicochemical; details: buffer, time 24-48 hrs; how it was run: as §1
[4] = Stability of compound at pH 1 assessed as prodrug remaining level at 125 ug/ml incubated for 24 hrs by HPLC analysis; type: physicochemical; details: buffer, pH 1, 24 h, at 125 µg/mL
How it was run: (§2)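 A DMSO stock of about 1.25 mg/mL was diluted into 0.1 N HCl (pH 1) or 50 mM phosphate buffer (pH 7.4), giving final concentrations of ~125 µg/mL prodrug and 10% DMSO. The solution was filtered and held at 37 °C in the HPLC autosampler, with injections at several times over 24 h. Percent remaining was calculated from prodrug peak area relative to t0.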

[5] = Stability of compound at pH 7.4 assessed as prodrug remaining level at 125 ug/ml incubated for 24 hrs by HPLC analysis; type: physicochemical; details: buffer, pH 7.4, 24 h, at 125 µg/mL; how it was run: as §2
[6] = AUC in beagle dog at 40 mg, po measured up to 24 hrs; type: ADME, organism-based, Canis lupus familiaris; design: route oral, dose 40 mg, time <=24; details: in vivo
How it was run: (§3)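 The dose equalled 40 mg PIB after adjustment for prodrug MW. Food was returned at 12 h. K2EDTA plasma was sampled at 0.25–24 h. Cmax is in ng/mL and AUC in ng·h/mL.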

[7] = Cmax in beagle dog assessed as pibrentasvir1 level at 40 mg, po measured up to 24 hrs; type: ADME, organism-based, Canis lupus familiaris; design: route oral, dose 40 mg, time <=24; details: in vivo; how it was run: as §3
[8] = AUC in beagle dog assessed as pibrentasvir1 level at 40 mg, po measured up to 24 hrs; type: ADME, organism-based, Canis lupus familiaris; design: route oral, dose 40 mg, time <=24; details: in vivo; how it was run: as §3
[9] = Cmax in CD1 mouse assessed as pibrentasvir1 level at 3 mg/kg, po measured up to 24 hrs; type: ADME, organism-based; design: route oral, dose 3 mg/kg, time <=24; details: in vivo
How it was run: (§4)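 CD-1 mice, fed ad libitum, were dosed orally at a prodrug-MW-adjusted dose equal to 3 mg/kg PIB, as a solution or suspension. Serial K2EDTA blood samples were taken from 0.25 to 24 h. Plasma was separated by centrifugation and kept frozen. PIB and prodrug levels were reported as Cmax (ng/mL) and AUC (ng·h/mL).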

[10] = AUC in CD1 mouse assessed as pibrentasvir1 level at 3 mg/kg, po measured up to 24 hrs; type: ADME, organism-based; design: route oral, dose 3 mg/kg, time <=24; details: in vivo; how it was run: as §4
[11] = Cmax in beagle dog at 40 mg, po measured up to 24 hrs; type: ADME, organism-based, Canis lupus familiaris; design: route oral, dose 40 mg, time <=24; details: in vivo; how it was run: as §3
[12] = Cmax in CD1 mouse at 3 mg/kg, po measured up to 24 hrs; type: ADME, organism-based; design: route oral, dose 3 mg/kg, time <=24; details: in vivo; how it was run: as §4
[13] = AUC in CD1 mouse at 3 mg/kg, po measured up to 24 hrs; type: ADME, organism-based; design: route oral, dose 3 mg/kg, time <=24; details: in vivo; how it was run: as §4
[14] = Cmax in CD1 mouse assessed as pibrentasvir1 level at 6 mg/kg, po measured up to 24 hrs; type: ADME, organism-based; design: route oral, dose 6 mg/kg, time <=24; details: in vivo
How it was run: (§5)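 CD-1 mice with free access to food and water received an oral gavage of prodrug or PIB at 10 mL/kg in 0.2% HPMC. The dose was adjusted for prodrug MW to equal 6 mg/kg PIB. K2EDTA blood was drawn at 0.25, 0.5, 1, 3, 6, 9, 12 and 24 h. Plasma was spun at 3200 x g for 5 min at ~4°C and stored below -15°C. PIB and prodrug were measured; AUC in ng·h/mL, Cmax in ng/mL.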

[15] = AUC in CD1 mouse assessed as pibrentasvir1 level at 6 mg/kg, po measured up to 24 hrs; type: ADME, organism-based; design: route oral, dose 6 mg/kg, time <=24; details: in vivo; how it was run: as §5
[16] = Half life of compound at pH 7.4 at 125 ug/ml at 37 degC by HPLC analysis; type: physicochemical; details: dose 125 µg/ml
[17] = AUC in cynomolgus monkey at 2 mg/kg, po measured up to 12 hrs; type: ADME, organism-based, Macaca fascicularis; design: route oral, dose 2 mg/kg, time <=12; details: in vivo
How it was run: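 Female cynomolgus monkeys were fasted overnight and dosed by gastric intubation with a suspension in 0.5% HPMC at 0.5 mL/kg. The dose was MW-adjusted to 2 mg/kg PIB equivalent, and food was returned at 4 h. Plasma was collected at intervals up to 12 h and assayed for PIB and prodrug to give AUC in ng·h/mL.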

[18] = Apparent permeability in MDCK cells; type: ADME, cell-based, Canis lupus familiaris; details: dog
[19] = Lipophilicity, logD of compound; type: physicochemical; details: octanol/water
[20] = Aqueous solubility of compound at pH 7; type: physicochemical
[21] = Aqueous solubility of compound at pH 2; type: physicochemical
[22] = Protein binding in human plasma; type: ADME, cell-free; details: read-out: PPB (converted)
[23] = Cmax in beagle dog at 40 mg, po dosed as phase 2 tablet measured up to 24 hrs; type: ADME, organism-based, Canis lupus familiaris; design: route oral, dose 40 mg, time <=24; details: in vivo
How it was run: (§6)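 Fasted beagle dogs received the 40 mg phase 2 PIB tablet (amorphous drug in polymer support), crushed for dosing.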

[24] = AUC in beagle dog at 40 mg, po dosed as phase 2 tablet measured up to 24 hrs; type: ADME, organism-based, Canis lupus familiaris; design: route oral, dose 40 mg, time <=24; details: in vivo; how it was run: as §6
[25] = AUC in CD1 mouse at 6 mg/kg, po measured up to 24 hrs; type: ADME, organism-based; design: route oral, dose 6 mg/kg, time <=24; details: in vivo; how it was run: as §5
[26] = Stability of compound at pH 7.4 assessed as prodrug remaining level at 125 ug/ml incubated for 3 hrs by HPLC analysis; type: physicochemical; details: buffer, pH 7.4, 3 h, at 125 µg/mL
[27] = Permeability by PAMPA; type: ADME

| SMILES | solubility thermodynamic [1] [µg/mL] | solubility [2] [µg/mL] | solubility thermodynamic [3] [µg/mL] | Stabilty [4] [%] | Stabilty [5] [%] | AUC at 24 h [6] [ng·h/mL] | Cmax [7] [ng/mL] | AUC [8] [ng·h/mL] | Cmax [9] [ng/mL] | AUC [10] [ng·h/mL] | Cmax [14] [ng/mL] | AUC [15] [ng·h/mL] | AUC at 12 h [17] [ng·h/mL] | also measured |
| --- | --- | --- | --- | --- | --- | --- | --- | --- | --- | --- | --- | --- | --- | --- |
| COC(=O)N[C@H](C(=O)N1CCC[C@H]1c1nc2cc(F)c([C@H]3CC[C@H](c4cc5nc([C@@H]6CCCN6C(=O)[C@@H](NC(=O)OC)[C@@H](C)OC)n(COC(=O)[C@@H](N)C(C)C)c5cc4F)N3c3cc(F)c(N4CCC(c5ccc(F)cc5)CC4)c(F)c3)cc2[nH]1)[C@@H](C)OC | < 0.1 | > 1000 | > 1000 | 78 | 5 | 568 | 379 | 3940 | 129 | 2340 |  |  |  |  |
| COC(=O)N[C@H](C(=O)N1CCC[C@H]1c1nc2cc(F)c([C@H]3CC[C@H](c4cc5c(cc4F)nc([C@@H]4CCCN4C(=O)[C@@H](NC(=O)OC)[C@@H](C)OC)n5COP(=O)(O)O)N3c3cc(F)c(N4CCC(c5ccc(F)cc5)CC4)c(F)c3)cc2[nH]1)[C@@H](C)OC | > 4000 |  | > 4000 | 100 | 100 | 93 | 152 | 1470 | 17 | 278 |  |  |  | Cmax [11]: 20 ng/mL; Cmax [12]: 2.2 ng/mL; AUC at 24 h [13]: 12.6 ng·h/mL |
| COC(=O)N[C@H](C(=O)N1CCC[C@H]1c1nc2cc(F)c([C@H]3CC[C@H](c4cc5nc([C@@H]6CCCN6C(=O)[C@@H](NC(=O)OC)[C@@H](C)OC)n(COC(=O)Cc6ccc(OP(=O)(O)O)cc6)c5cc4F)N3c3cc(F)c(N4CCC(c5ccc(F)cc5)CC4)c(F)c3)cc2[nH]1)[C@@H](C)OC | 135 (≈ 99.5 µM) | > 1000 | 45 (≈ 33.2 µM) | 74 | 71 |  | 155 | 1920 |  |  | 905 | 16100 | 197 | half-life at 125 ug/ml [16]: > 24 h |
| COC(=O)N[C@H](C(=O)N1CCC[C@H]1c1nc2cc([C@H]3CC[C@H](c4cc5nc([C@@H]6CCCN6C(=O)[C@@H](NC(=O)OC)[C@@H](C)OC)[nH]c5cc4F)N3c3cc(F)c(N4CCC(c5ccc(F)cc5)CC4)c(F)c3)c(F)cc2[nH]1)[C@@H](C)OC [PIBRENTASVIR] | < 0.1 | 169 (≈ 152 µM) | 422 (≈ 379 µM) |  |  | 3860 | 339 | 3860 |  |  | 408 | 6720 | 166 | Papp [18]: < 1 ×10⁻⁶ cm/s; logD [19]: 5.7; solubility [20]: < 0.1 µg/mL; solubility [21]: 420 µg/mL (≈ 377 µM); fraction unbound [22]: < 0.001; Cmax [11]: 339 ng/mL; Cmax [23]: 239 ng/mL; AUC [24]: 2730 ng·h/mL; Cmax [12]: 280 ng/mL; AUC at 24 h [13]: 5170 ng·h/mL; AUC at 24 h [25]: 6720 ng·h/mL |
| COC(=O)N[C@H](C(=O)N1CCC[C@H]1c1nc2cc(F)c([C@H]3CC[C@H](c4cc5nc([C@@H]6CCCN6C(=O)[C@@H](NC(=O)OC)[C@@H](C)OC)n(COC(=O)[C@@H](NC(=O)/C=C/C(=O)O)C(C)C)c5cc4F)N3c3cc(F)c(N4CCC(c5ccc(F)cc5)CC4)c(F)c3)cc2[nH]1)[C@@H](C)OC | < 0.2 | 542 (≈ 404 µM) | 203 (≈ 151 µM) | 97 | 67 |  |  |  |  |  | 15 | 231 |  | AUC at 24 h [25]: 354 ng·h/mL |
| COC(=O)N[C@H](C(=O)N1CCC[C@H]1c1nc2cc(F)c([C@H]3CC[C@H](c4cc5nc([C@@H]6CCCN6C(=O)[C@@H](NC(=O)OC)[C@@H](C)OC)n(C(=O)OCCCOP(=O)(O)O)c5cc4F)N3c3cc(F)c(N4CCC(c5ccc(F)cc5)CC4)c(F)c3)cc2[nH]1)[C@@H](C)OC | 631 (≈ 487 µM) | > 1000 | 23 (≈ 17.8 µM) | 54 | < 1 |  | 196 | 2140 |  |  | 26 | 456 |  | Stabilty [26]: < 20% |
| CC(C)(C)[C@@H]1NC(=O)O[C@@H]2CCC[C@H]2OC/C=C/C(F)(F)c2nc3ccccc3nc2O[C@@H]2C[C@@H](C(=O)N[C@]3(C(=O)NS(=O)(=O)C4(C)CC4)C[C@H]3C(F)F)N(C2)C1=O [GLECAPREVIR] |  | 40 (≈ 47.7 µM) |  |  |  |  |  |  |  |  |  |  |  | Papp [18]: 1.4 ×10⁻⁶ cm/s; logD [19]: 2.5; solubility [20]: 300 µg/mL (≈ 358 µM); solubility [21]: < 100 µg/mL; Papp [27]: 5.2 ×10⁻⁶ cm/s; fraction unbound [22]: 0.025 |
| COC(=O)N[C@H](C(=O)N1CCC[C@H]1c1nc2cc(F)c([C@H]3CC[C@H](c4cc5nc([C@@H]6CCCN6C(=O)[C@@H](NC(=O)OC)[C@@H](C)OC)n(COP(=O)(O)O)c5cc4F)N3c3cc(F)c(N4CCC(c5ccc(F)cc5)CC4)c(F)c3)cc2[nH]1)[C@@H](C)OC | 6.4 (≈ 5.23 µM) |  | 37.3 (≈ 30.5 µM) | 100 | 100 |  | 55 | 429 | 141 | 2660 |  |  | 160 | half-life at 125 ug/ml [16]: > 72 h |
